The text below walks through data of ChEMBL document CHEMBL4680238, “Novel octapeptide-DTX prodrugs targeting MMP-7 as effective agents for the treatment of colorectal cancer with lower systemic toxicity” (Eur J Med Chem, 2020).

A short description of data set [1]: AUC (0 to t) in Sprague-Dawley rat at 5 mg/kg, iv measured up to 72 hrs by LC-MS/MS analysis. Particulars: in vivo; call rule not given here. Also noted: route intravenous, dose 5 mg/kg, time <=72. It is filed as ADME, organism-based. A digest of the protocol: (§1)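 Male SD rats (180-200 g), fasted 12 h with free water, n = 3 per group. Single tail-vein dose of 5 mg/kg in 0.5% DMSO/5% castor oil/5% ethanol/89.5% saline. Retro-orbital blood drawn 0.083-72 h with heparin. Plasma protein-precipitated with methanol containing paclitaxel internal standard, then analysed by LC-MS/MS. Parameters from non-compartmental analysis, mean ± SD. For the DTX group, parameters were calculated after converting dose to the molar equivalent of the prodrug.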

Data set [2] can be described thus: AUC (0 to t) in Sprague-Dawley rat assessed as docetaxel level at 5 mg/kg, iv measured up to 72 hrs by LC-MS/MS analysis. It is filed as ADME, organism-based. The arrangement: route intravenous, dose 5 mg/kg, time <=72. Conditions: in vivo. A digest of the protocol: as §1
Data set [3] can be described thus: Drug uptake in BALB/c nude mouse xenografted with human HCT-116 cells assessed as drug level in liver at 5 mg/kg, iv measured up to 24 hrs by LC-MS/MS analysis. It counts as ADME, organism-based. Conditions: in vivo. The procedure, abridged:
(§2)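 Male BALB/c nude mice bearing s.c. HCT116 tumours (200-300 mm3), 20 per group. Single tail-vein dose of 5 mg/kg. Five mice per group killed at 0.5, 4, 8 and 24 h and heart-perfused with PBS. Tissues homogenized in saline (4 µL/mg) and precipitated with methanol containing paclitaxel internal standard. Prodrug, released DTX and free DTX measured by LC-MS/MS.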
Background: Xenograft models place foreign cells or tissue in a host animal.

For another data set, the system named is CCD-18Co. The experiment in a line: Cytotoxicity against human CCD-18Co cells assessed as reduction in cell viability after 72 hrs by MTT assay. It counts as cell-based. A digest of the protocol:
(§3)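 Cells seeded at 5000/well and precultured 1 day. HCT116 grown in McCoy's 5A + 10% FBS; SW620 and HEK293 in DMEM + 10% FBS; CCD18Co in DMEM + 15% FBS. Compounds from 0.1 M DMSO stocks were tested at 10^-10 to 10^-4 mol/L in sixplicate: HCT116 and HEK293 for 48 h, SW620 and CCD18Co for 72 h, at 37 °C, 5% CO2. MTT (5 mg/mL) added for 4 h, then A570 read; IC50 estimated.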

Data set [4] relates to HCT-116. The experiment in a line: Antitumour activity against human HCT-116 cells xenografted in BALB/c nude mouse assessed as tumour growth inhibition at 11.7 mg/kg, ip administered once for every 7 days for 14 days relative to control. It counts as functional. Conditions: HCT-116, ip, 336 h, time 14 day, read-out: TGI. A digest of the protocol:
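Male BALB/c nude mice received s.c. HCT116 cells (2 × 10^6 in 0.2 mL PBS). Once tumours reached 100-200 mm3, mice were randomized into groups of six. Dosing was ip, 0.1 mL/10 g, once every 7 days, in DMSO 0.5%/castor oil 5%/ethanol 5%/saline 89.5%; vehicle controls got solvent. Caliper volume V = L×W²×0.52 read every 2-3 days. Tumours excised and weighed on day 14.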

The nature of data set [5]: Drug uptake in BALB/c nude mouse xenografted with human HCT-116 cells assessed as drug level in heart at 5 mg/kg, iv measured up to 24 hrs by LC-MS/MS analysis. It is filed as ADME, organism-based. Conditions: in vivo. The procedure, abridged: as §2
The test system of data set [6] is HCT-116. As to the kind of experiment: Cytotoxicity against human HCT-116 cells assessed as reduction in cell viability after 48 hrs by MTT assay. It counts as functional, cell-based. Conditions: HCT-116, 48 h. The procedure, abridged: as §3
On the technique in general: Tetrazolium assays rely on reduction of a dye to a coloured formazan, in cell work by metabolically active cells.

Data set [7] in a line: Apparent volume of distribution in Sprague-Dawley rat assessed as docetaxel level at 5 mg/kg, iv measured up to 72 hrs by LC-MS/MS analysis. It counts as ADME, organism-based. Particulars: in vivo. A digest of the protocol: as §1
Data set [8] is described as follows: Toxicity in BALB/c nude mouse xenografted with human HCT-116 cells assessed as necrosis in liver at 11.73 mg/kg, ip administered once for every 7 days for 14 days by H and E staining based assay. It is filed as organism-based. Conditions: in vivo, 336 h, time 14 day. The procedure, abridged: (§4)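 At the end of the 14-day ip xenograft study (HCT116, BALB/c nude), heart and liver were collected from vehicle and molar-equivalent dose groups. Tissues fixed in 10% formalin in PBS and stained with H&E. Liver examined at 400×, heart at 100×.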

Data set [9] is described as follows: Toxicity in BALB/c nude mouse xenografted with human HCT-116 cells assessed as inflammatory cell invasion in heart at 11.73 mg/kg, ip administered once for every 7 days for 14 days by H and E staining based assay. It is filed as organism-based. Particulars: in vivo, 336 h, time 14 day. The procedure, abridged: as §4
A short description of data set [10]: Drug uptake in BALB/c nude mouse xenografted with human HCT-116 cells assessed as drug level in tumour at 5 mg/kg, iv measured up to 24 hrs by LC-MS/MS analysis. It counts as ADME, organism-based, Neoplasm. Particulars: in vivo. The procedure, abridged:
as §2

Data set [11] in a line: Half life in Sprague-Dawley rat at 5 mg/kg, iv measured up to 72 hrs by LC-MS/MS analysis. It counts as ADME, organism-based. Conditions: in vivo. The procedure, abridged:
as §1

Data set [12] is described as follows: AUC (0 to infinity) in Sprague-Dawley rat assessed as docetaxel level at 5 mg/kg, iv measured up to 72 hrs by LC-MS/MS analysis. It counts as ADME, organism-based. The arrangement: route intravenous, dose 5 mg/kg, time <=72. Particulars: in vivo. The procedure, abridged:
as §1

A short description of data set [13]: Half life in Sprague-Dawley rat plasma t 50 ug/ml up to 72 hrs by RP-HPLC analysis. It counts as ADME, cell-free. Conditions: dose 50 µg/ml.
Data set [14] is described as follows: Half life in Sprague-Dawley rat assessed as docetaxel level at 5 mg/kg, iv measured up to 72 hrs by LC-MS/MS analysis. It is filed as ADME, organism-based. Particulars: in vivo. A digest of the protocol: as §1
A short description of data set [15]: Apparent volume of distribution in Sprague-Dawley rat at 5 mg/kg, iv measured up to 72 hrs by LC-MS/MS analysis. It is filed as ADME, organism-based. Conditions: in vivo, read-out: Vz. A digest of the protocol: as §1
Data set [16] in a line: Drug uptake in BALB/c nude mouse xenografted with human HCT-116 cells assessed as drug level in kidney at 5 mg/kg, iv measured up to 24 hrs by LC-MS/MS analysis. It counts as ADME, organism-based. Conditions: in vivo. The procedure, abridged:
as §2

Each structure is given as a SMILES string. Residues, ends and D or L forms follow the SMILES beside them. *: point of attachment. X1 = CC(=O)O[C@@]12CO[C@@H]1C[C@H](O)[C@@]1(C)C(=O)[C@H](O)C3=C(C)[C@@H](OC(=O)[C@H](OC(=O)OCc4ccc(N*)cc4)[C@@H](NC(=O)OC(C)(C)C)c4ccccc4)C[C@@](O)([C@@H](OC(=O)c4ccccc4)[C@H]21)C3(C)C Where only a bound is given, the exact number is not on record here.

In general, AUC(0-t) refers to exposure summed from dosing to a finite time, without extrapolation to infinity. Low readings indicate less exposure, high ones more exposure. A word on the IC50: it is the point on the concentration scale where inhibition reaches its midpoint. The half-life is the time in which the quantity being followed falls by half. A higher half-life goes with slow loss. What is called AUC is the area under the concentration-time curve, a measure of exposure. `CC[C@H](C)[C@H](NC(=O)CNC(=O)[C@H](CCC(N)=O)NC(=O)[C@@H]1CCCN1C(=O)CNC(C)=O)C(=O)N[C@@H](C)C(=O)N[C@@H](CCSC)C(=O)N[C@@H](CCC(N)=O)C(=O)N[C@@H](CC(C)C)C(=O)Nc1ccc(COC(=O)O[C@@H](C(=O)O[C@H]2C[C@@]3(O)[C@@H](OC(=O)c4ccccc4)[C@@H]4[C@]5(OC(C)=O)CO[C@@H]5C[C@H](O)[C@@]4(C)C(=O)[C@H](O)C(=C2C)C3(C)C)[C@@H](NC(=O)OC(C)(C)C)c2ccccc2)cc1` (Ac-GPQGIAMQL-X1) displayed an AUC(0-t) at 72 h in [1] of 9.07 µg·h/mL. The AUCt in data set [2] came out at 0.247 µg·h/mL. Further, the Drug uptake entry in [3], in [5], in data set [10] and in data set [16] was “Active” each time. The half-maximal inhibitory concentration (IC50) was > 200000 nM with CCD-18Co and 9.1 nM in the data set with HCT-116 [6]. Also, the inhibition in vivo at 11.7 mg/kg in the data set on HCT-116 [4] amounted to 46.3%. The Vz in [7] was determined as 206.32 L/kg. The Activity entry in [8] and in data set [9] was “Non-Toxic” each time. Besides, the half-life in data set [11] is 12.8 h. In data set [12], the AUC came out at 0.299 µg·h/mL. Besides, the half-life at 50 ug/ml in data set [13] is 24.2 h. Moreover, the t1/2 in data set [14] turned out to be 7.03 h. The Vd in data set [15] is 10.4 L/kg.
